The text below walks through data of ChEMBL document CHEMBL2385076, “Discovery of 2-((1H-benzo[d]imidazol-1-yl)methyl)-4H-pyrido[1,2-a]pyrimidin-4-ones as novel PKM2 activators” (Bioorg Med Chem Lett, 2013).

Series [1] is described as follows: Kinetic solubility of the compound at pH 7.4. It is filed as physicochemical. The conditions noted are these: buffer, read-out: Kinetic_solubility.
Series [2] in a line: Passive permeability from apical to basolateral side of dog RRCK cells. It is filed as ADME, cell-based, Canis lupus familiaris, MDCKII-LE. Particulars: MDCK, read-out: permeability.
Series [3] in a line: Intrinsic clearance in human liver microsomes. It is filed as ADME, Microsome. The conditions noted are these: read-out: CLH.
The target in series [4] is T1, Pyruvate kinase PKM (Homo sapiens, UniProt P14618). As to the kind of experiment: Activation of human PKM2 assessed as production of ATP at infinite concentration after 10 mins by lactate dehydrogenase-coupled enzyme assay relative to FBP. Summed up: (§1)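 Coupled to lactate dehydrogenase, NADH loss read as the drop in absorbance at 340 nm. Reaction: 2nM human PKM2 (cleaved N-term his, 1-531), 2 mM PEP, 0.35 mM NADH, 4 units/mL LDH in 50 mM Tris pH 7.5 with KCl and 5 mM MgCl2. Compound preincubated 10 minutes at 32 °C, then 0.5mM ADP starts the reaction. Duplicates; 10-point curves; asymptote max = % activation at infinite concentration.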
Target sequence in this assay (P14618 2-531 limits assumed): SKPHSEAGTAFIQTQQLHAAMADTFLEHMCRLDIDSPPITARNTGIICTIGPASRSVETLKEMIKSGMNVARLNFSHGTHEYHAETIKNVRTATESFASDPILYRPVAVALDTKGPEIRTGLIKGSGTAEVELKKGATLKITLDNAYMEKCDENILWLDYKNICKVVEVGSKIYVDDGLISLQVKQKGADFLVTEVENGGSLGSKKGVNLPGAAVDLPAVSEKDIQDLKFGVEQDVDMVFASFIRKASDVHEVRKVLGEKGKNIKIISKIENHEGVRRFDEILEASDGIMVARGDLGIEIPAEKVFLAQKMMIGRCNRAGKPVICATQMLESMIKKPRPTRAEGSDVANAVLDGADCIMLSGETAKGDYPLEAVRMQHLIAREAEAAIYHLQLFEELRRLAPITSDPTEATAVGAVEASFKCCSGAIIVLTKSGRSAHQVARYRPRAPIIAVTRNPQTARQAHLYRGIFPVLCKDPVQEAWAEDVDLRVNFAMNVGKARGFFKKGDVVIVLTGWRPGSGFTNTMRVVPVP

In series [5] the target is T1, Pyruvate kinase PKM. As to the kind of experiment: Activation of human PKM2 assessed as production of ATP at 10 uM after 10 mins by lactate dehydrogenase-coupled enzyme assay. Summed up:
as §1
Target sequence in this assay (P14618 2-531 limits assumed): as above

In another series the test system is HT-29. The experiment in a line: Antiproliferative activity against human HT-29 cells at 10 uM after 5 days. The format is functional. The conditions noted are these: HT-29, 120 h. The procedure, abridged:
(§2)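 Cells plated in Optimem-GlutaMax medium and cultured overnight before exposure to 10 µM compound. Viability measured with CytoTox-Glo after 5 days of treatment.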

A further series deals with JHH2. As to the kind of experiment: Antiproliferative activity against human JHH2 cells at 10 uM after 5 days. The format is functional, cell-based. The procedure, abridged:
as §2

For the next series, the system named is SNU-182. As to the kind of experiment: Antiproliferative activity against human SNU182 cells at 10 uM after 5 days. It is filed as functional, cell-based. Summed up: as §2
For another series, the system named is SNU-449. As to the kind of experiment: Antiproliferative activity against human SNU449 cells at 10 uM after 5 days. The format is functional, cell-based. Summed up: as §2
The target of series [6] is T1, Pyruvate kinase PKM. The experiment in a line: Activation of PKM2 in human Snu182 cells assessed as extracellular acidification rate at 10 uM after 18 hrs. It is filed as cell-based. The procedure, abridged: (§3)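 Snu182 cells seeded at 12k/well in RPMI with 10% FBS and 2 mM glutamine, cultured overnight, then given 10 µM compound for 18 h at 37°C, 5% CO2. Medium switched to XF DMEM with 5 mM glucose plus 10 µM compound; OCR and ECAR measured on a Seahorse XF96 analyzer.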
Target sequence in this assay (P14618 2-531 limits assumed): as above

The target in series [7] is T1, Pyruvate kinase PKM. As to the kind of experiment: Activation of PKM2 in human Snu182 cells assessed as oxygen consumption rate at 10 uM after 18 hrs. The format is cell-based. The procedure, abridged: as §3
Target sequence in this assay (P14618 2-531 limits assumed): as above
For series [8], the target named is T1, Pyruvate kinase PKM. The experiment in a line: Activation of PKM2 in human Huh7 cells assessed as formation of enzyme tetramers. The format is cell-based. The conditions noted are these: Huh-7.
Target sequence in this assay (P14618 2-531 limits assumed): as above
Series [9] addresses T1, Pyruvate kinase PKM. As to the kind of experiment: Activation of PKM2 in human Huh7 cells assessed as production of pyruvate and ATP by fluorescence assay. It is filed as cell-based, Huh-7. The procedure, abridged: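 Huh7 hepatocellular carcinoma cells were treated with compound and lysed, and the lysate was given PEP and ADP. The pyruvate formed was oxidized by pyruvate oxidase, and the fluorescence, proportional to pyruvate, was read as cellular pyruvate kinase activity.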
Target sequence in this assay (P14618 whole entry): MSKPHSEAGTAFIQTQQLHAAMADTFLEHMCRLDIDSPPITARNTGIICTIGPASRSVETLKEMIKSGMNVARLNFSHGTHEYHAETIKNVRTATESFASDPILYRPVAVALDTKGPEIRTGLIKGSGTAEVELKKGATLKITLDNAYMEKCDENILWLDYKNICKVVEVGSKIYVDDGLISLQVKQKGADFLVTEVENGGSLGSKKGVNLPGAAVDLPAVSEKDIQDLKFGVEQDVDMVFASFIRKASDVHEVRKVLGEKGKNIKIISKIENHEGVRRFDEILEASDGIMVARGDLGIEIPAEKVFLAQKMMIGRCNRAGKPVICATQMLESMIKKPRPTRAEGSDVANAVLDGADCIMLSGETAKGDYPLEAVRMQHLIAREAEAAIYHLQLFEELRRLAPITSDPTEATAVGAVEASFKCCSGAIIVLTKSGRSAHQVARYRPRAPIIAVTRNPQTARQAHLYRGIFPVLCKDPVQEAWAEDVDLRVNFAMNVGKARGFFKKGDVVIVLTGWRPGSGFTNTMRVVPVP

In the next series the test system is HuH-1 (human). As to the kind of experiment: Antiproliferative activity against human HuH1 cells at 10 uM after 5 days.
Series [10] has as its target T1, Pyruvate kinase PKM. The experiment in a line: Activation of human PKM2 assessed as production of ATP at 10 uM after 10 mins by high-throughput screening assay relative to control. Summed up: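 High-throughput screen in which PKM2 activity was read as ATP production by luminescence, reported as % activation at 10 µM.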
Target sequence in this assay (P14618 2-531 limits assumed): as the sequence (P14618 2-531 limits assumed) above

≈ marks a conversion by molar mass, not a printed value. Calls of active or inactive are those of the source. The calls are words filed in the database; no cut-off is given here. A value given as a limit tells only on which side of the number the result lay.

In the case of `Cc1sc2nc(Cn3cnc4ccccc43)cc(=O)n2c1C`, the solubility kinetic in series [1] was determined as 141 µM (≈ 43.8 µg/mL). In series [2], the Papp A→B amounted to 22.9 ×10⁻⁶ cm/s. Also, the microsomal CLint in series [3] was determined as 12.5 µL/min/mg. Further, on Pyruvate kinase PKM [4], the max activation came out at 160%.
On the same counts, the results for `Cc1csc2nc(Cn3cnc4ccccc43)cc(=O)n12` are 117 µM (≈ 34.7 µg/mL), 23.4 ×10⁻⁶ cm/s, 8 µL/min/mg and 136%.
In the case of `CCc1ccc(C)n2c(=O)cc(Cn3cnc4ccccc43)nc12`, the Papp A→B in [2] stood at 16.2 ×10⁻⁶ cm/s. Also, the microsomal CLint in series [3] was determined as 184 µL/min/mg. In addition, at Pyruvate kinase PKM [4], the max activation was 135%.
Regarding `O=c1cc(Cn2cnc3ccccc32)nc2ccccn12`, the max activation at Pyruvate kinase PKM [4] was 161%.
Turning to `O=c1cc(Cn2cnc3ccccc32)nc2sccn12`, the solubility kinetic in [1] came out at 569 µM (≈ 161 µg/mL). Further, in series [2], the Papp A→B is 17.3 ×10⁻⁶ cm/s. In series [3], the microsomal CLint was 8 µL/min/mg. For the same compound, the max activation at Pyruvate kinase PKM [4] was 162%.
On the same counts, the results for `COc1ccc2nc(Cn3cnc4ccccc43)cc(=O)n2c1` are 580 µM (≈ 178 µg/mL), 25.8 ×10⁻⁶ cm/s, under 8 µL/min/mg and 123%.
`Cc1ccc2nc(Cn3c(C)nc4ccccc43)cc(=O)n2c1`: the max activation at Pyruvate kinase PKM [5] came out at 73%.
Take `O=c1cc(Cn2cnc3ccccc32)nc2scc(-c3ccccc3)n12`: in series [2], the Papp A→B came to 11.5 ×10⁻⁶ cm/s. Also, in [3], the microsomal CLint came to 8 µL/min/mg. The max activation at Pyruvate kinase PKM [4] turned out to be 167%.
As to `Cc1ccc2nc(Cn3cnc4ccccc43)cc(=O)n2c1`, the max activation on Pyruvate kinase PKM [4] stood at 149%.
As for `Cc1ccn2c(=O)cc(Cn3cnc4ccccc43)nc2c1`, the solubility kinetic in series [1] came to 586 µM (≈ 170 µg/mL). For the same compound, in series [2], the Papp A→B turned out to be 21.3 ×10⁻⁶ cm/s. In [3], the microsomal CLint was 13.3 µL/min/mg. The max activation on Pyruvate kinase PKM [4] turned out to be 161%.
As for `CCc1nn2c(=O)cc(Cn3cnc4ccccc43)nc2s1`, the Papp A→B in series [2] was found to be 17.6 ×10⁻⁶ cm/s. The microsomal CLint in series [3] is 8 µL/min/mg. The max activation on Pyruvate kinase PKM [4] was 140%.
Regarding `Cc1cccn2c(=O)cc(Cn3cnc4ccccc43)nc12`, in series [1], the solubility kinetic was found to be 529 µM (≈ 154 µg/mL). Besides, the Papp A→B in [2] turned out to be 24.2 ×10⁻⁶ cm/s. For the same compound, in [3], the microsomal CLint came out at 17.8 µL/min/mg. For the same compound, the max activation at Pyruvate kinase PKM [4] is 172%.
What is called inhibition is the share of the control response that was lost under treatment. As usually defined, the EC50 is the concentration giving half of the maximal effect. Regarding `COc1cccc(NS(=O)(=O)c2cc3c(cc2Cl)NC(=O)CO3)c1`, in [1], the solubility kinetic worked out at 8.6 µM (≈ 3.17 µg/mL). The Papp A→B in series [2] amounted to 8.8 ×10⁻⁶ cm/s. In addition, the microsomal CLint in series [3] amounted to 22.4 µL/min/mg. Moreover, the max activation at Pyruvate kinase PKM [4] turned out to be 108%. The compound further gave an inhibition at 10 µM with HT-29 of 26.8%. In addition, the result with JHH2, with SNU-182, with SNU-449 and in the series with HuH-1 (human) was inactive. Moreover, the Activity was found to be 91.4% on Pyruvate kinase PKM [6] and 85.7% at Pyruvate kinase PKM [7]. Besides, the result at Pyruvate kinase PKM [8] was Active. The EC50 on Pyruvate kinase PKM [9] was determined as 22 nM.
Turning to `O=c1cc(Cn2cnc3ccccc32)nc2ccc(Cl)cn12`, in series [1], the solubility kinetic turned out to be 558 µM (≈ 173 µg/mL). Also, the Papp A→B in series [2] worked out at 22.2 ×10⁻⁶ cm/s. In addition, the microsomal CLint in [3] is under 8 µL/min/mg. In addition, on Pyruvate kinase PKM [4], the max activation is 156%.
On to `Cc1ccc2nc(Cn3c(Cc4ccccc4)nc4ccccc43)cc(=O)n2c1`, for which the Activity at Pyruvate kinase PKM [10] was determined as 155%. Further, on Pyruvate kinase PKM [4], the max activation came out at 148%.
For the compound `Cc1cn2c(=O)cc(Cn3cnc4ccccc43)nc2s1`, the Papp A→B in series [2] stood at 14.3 ×10⁻⁶ cm/s. Further, in series [3], the microsomal CLint is 8 µL/min/mg. In addition, the max activation on Pyruvate kinase PKM [4] was 189%.
